Measured values: ChEMBL document CHEMBL4431376, “CZ415, a Highly Selective mTOR Inhibitor Showing in Vivo Efficacy in a Collagen Induced Arthritis Model” (ACS Med Chem Lett, 2016)
pIC50: −log10 of the molar value. In brackets after ≈: the same amount, converted by molar mass.

Assays:
[1] = biological target: T1, Cytochrome P450 1A (Homo sapiens, UniProt P04798+P05177); assay: Inhibition of CYP1A in human liver microsomes
T1 sequence (P04798 whole entry): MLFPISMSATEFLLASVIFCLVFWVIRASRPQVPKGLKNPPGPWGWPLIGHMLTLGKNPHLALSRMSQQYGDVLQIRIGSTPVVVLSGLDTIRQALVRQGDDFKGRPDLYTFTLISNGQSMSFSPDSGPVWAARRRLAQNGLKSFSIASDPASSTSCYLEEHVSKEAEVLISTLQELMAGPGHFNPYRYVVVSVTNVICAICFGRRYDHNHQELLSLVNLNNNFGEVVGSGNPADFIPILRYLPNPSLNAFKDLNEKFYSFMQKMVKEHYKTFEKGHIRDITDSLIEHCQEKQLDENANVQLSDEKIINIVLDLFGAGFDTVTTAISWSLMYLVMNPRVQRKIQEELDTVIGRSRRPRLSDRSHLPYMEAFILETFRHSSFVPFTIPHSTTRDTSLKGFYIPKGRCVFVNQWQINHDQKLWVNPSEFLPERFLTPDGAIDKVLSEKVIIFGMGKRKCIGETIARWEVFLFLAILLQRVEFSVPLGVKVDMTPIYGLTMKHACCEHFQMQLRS
T1 sequence (P05177 whole entry): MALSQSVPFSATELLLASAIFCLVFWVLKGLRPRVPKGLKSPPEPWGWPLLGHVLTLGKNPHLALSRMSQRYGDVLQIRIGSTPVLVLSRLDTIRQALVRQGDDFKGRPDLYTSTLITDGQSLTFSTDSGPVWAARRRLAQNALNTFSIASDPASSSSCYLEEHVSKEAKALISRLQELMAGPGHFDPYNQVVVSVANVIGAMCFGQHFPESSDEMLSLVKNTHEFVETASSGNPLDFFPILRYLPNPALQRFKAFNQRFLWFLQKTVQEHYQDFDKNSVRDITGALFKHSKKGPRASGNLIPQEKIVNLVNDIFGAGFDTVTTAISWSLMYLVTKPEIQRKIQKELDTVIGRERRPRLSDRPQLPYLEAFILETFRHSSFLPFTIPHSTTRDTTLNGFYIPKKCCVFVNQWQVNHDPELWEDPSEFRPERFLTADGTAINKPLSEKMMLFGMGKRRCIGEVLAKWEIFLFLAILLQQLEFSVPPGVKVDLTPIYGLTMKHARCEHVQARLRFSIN

[2] = biological target: T2, Cytochrome P450 2C8 (Homo sapiens, UniProt P10632); assay: Inhibition of CYP2C8 in human liver microsomes; type: ADME
T2 sequence (P10632 whole entry): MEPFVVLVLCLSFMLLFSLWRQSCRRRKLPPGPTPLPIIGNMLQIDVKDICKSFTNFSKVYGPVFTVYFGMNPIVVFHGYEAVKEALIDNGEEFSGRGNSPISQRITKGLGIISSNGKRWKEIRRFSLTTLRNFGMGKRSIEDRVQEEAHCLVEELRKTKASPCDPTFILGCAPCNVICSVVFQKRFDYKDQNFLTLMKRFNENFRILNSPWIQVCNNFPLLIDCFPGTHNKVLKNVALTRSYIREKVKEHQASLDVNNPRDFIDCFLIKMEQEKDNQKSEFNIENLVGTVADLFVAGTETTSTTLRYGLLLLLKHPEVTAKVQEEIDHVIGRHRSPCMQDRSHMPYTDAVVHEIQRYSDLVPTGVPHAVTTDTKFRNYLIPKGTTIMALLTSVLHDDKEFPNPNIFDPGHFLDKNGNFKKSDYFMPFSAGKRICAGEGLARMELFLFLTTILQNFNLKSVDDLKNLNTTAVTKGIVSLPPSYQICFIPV

[3] = biological target: Cytochrome P450 2C9 (Homo sapiens, UniProt P11712); assay: Inhibition of CYP2C9 in human liver microsomes; type: ADME
[4] = biological target: Cytochrome P450 2C19 (Homo sapiens, UniProt P33261); assay: Inhibition of CYP2C19 in human liver microsomes; type: ADME
[5] = biological target: Cytochrome P450 2D6 (Homo sapiens, UniProt P10635); assay: Inhibition of CYP2D6 in human liver microsomes; type: ADME
[6] = biological target: T3, Cytochrome P450 3A4 (Homo sapiens, UniProt P08684); assay: Inhibition of CYP3A4 in human liver microsomes; type: ADME
[7] = biological target: T3, Cytochrome P450 3A4; assay: Induction of CYP3A4 in […] at 10 uM; type: ADME
Outline: (§1)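 CYP3A4 induction tested at 10 μM. Time-dependent inhibition of CYP3A4 tested at up to 50 μM.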

[8] = biological target: T3, Cytochrome P450 3A4; assay: Time-dependent inhibition of CYP3A4 in human liver microsomes at 50 uM; type: ADME; outline: as §1
[9] = biological target: Voltage-gated inwardly rectifying potassium channel KCNH2 (Homo sapiens, UniProt Q12809); assay: Inhibition of human ERG expressed in HEK293 cells by whole cell patch clamp assay; type: cell-based
Outline: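 hERG measured by whole-cell patch clamp in HEK293 cells, reported as IC50.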

[10] = Mutagenicity in Salmonella typhimurium by Ames test; type: toxicity; details: salmonella enterica subsp. enterica serovar typhimurium
[11] = tested on: Lymphoma cell line; assay: Genotoxicity in mouse lymphoma cells in presence of rat liver S9 fraction; type: toxicity, cell-based
[12] = tested on: Lymphoma cell line; assay: Genotoxicity in mouse lymphoma cells in absence of rat liver S9 fraction; type: toxicity, cell-based
[13] = Distribution coefficient, logD of compound at pH 7.4; type: physicochemical; details: octanol/water
Outline: (§2)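 logD measured at pH 7.4. Kinetic solubility measured by CLND. Solubility also measured in FaSSIF and FeSSIF biorelevant media.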

[14] = Kinetic solubility of compound by chemiluminescent nitrogen detection method; type: physicochemical; details: read-out: Kinetic_solubility; outline: as §2
[15] = Solubility of compound in fasted state simulated intestinal fluid; type: physicochemical; outline: as §2
[16] = Solubility of compound in fed state simulated intestinal fluid; type: physicochemical; outline: as §2
[17] = Apparent permeability from apical to basolateral side in human CaCo2 cells; type: ADME, cell-based; details: Caco-2
Outline: (§3)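 Caco-2 monolayer permeability, measured as Papp in the apical-to-basolateral and basolateral-to-apical directions.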

[18] = Apparent permeability from basolateral to apical side in human CaCo2 cells; type: ADME, cell-based; details: Caco-2; outline: as §3
[19] = Intrinsic clearance in pooled rat liver microsomes at 1 uM incubated up to 40 mins in presence of NADPH by LC-MS/MS analysis; type: ADME, Microsome
Outline: (§4)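 Metabolic stability was assessed in liver microsomes (rat, dog, human) and hepatocytes (dog, human). Intrinsic clearance was calculated as μL/min/g liver.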

[20] = Intrinsic clearance in pooled dog liver microsomes at 1 uM incubated up to 40 mins in presence of NADPH by LC-MS/MS analysis; type: ADME, Canis lupus familiaris, Microsome; outline: as §4
[21] = Intrinsic clearance in pooled human liver microsomes at 1 uM incubated up to 40 mins in presence of NADPH by LC-MS/MS analysis; type: ADME, Microsome; outline: as §4
[22] = Intrinsic clearance in pooled cryopreserved dog hepatocytes at 1 uM incubated up to 90 mins by LC-MS/MS analysis; type: ADME, cell-based, Canis lupus familiaris, Hepatocyte; details: 1.5 h; outline: as §4

T3 sequence (P08684 whole entry): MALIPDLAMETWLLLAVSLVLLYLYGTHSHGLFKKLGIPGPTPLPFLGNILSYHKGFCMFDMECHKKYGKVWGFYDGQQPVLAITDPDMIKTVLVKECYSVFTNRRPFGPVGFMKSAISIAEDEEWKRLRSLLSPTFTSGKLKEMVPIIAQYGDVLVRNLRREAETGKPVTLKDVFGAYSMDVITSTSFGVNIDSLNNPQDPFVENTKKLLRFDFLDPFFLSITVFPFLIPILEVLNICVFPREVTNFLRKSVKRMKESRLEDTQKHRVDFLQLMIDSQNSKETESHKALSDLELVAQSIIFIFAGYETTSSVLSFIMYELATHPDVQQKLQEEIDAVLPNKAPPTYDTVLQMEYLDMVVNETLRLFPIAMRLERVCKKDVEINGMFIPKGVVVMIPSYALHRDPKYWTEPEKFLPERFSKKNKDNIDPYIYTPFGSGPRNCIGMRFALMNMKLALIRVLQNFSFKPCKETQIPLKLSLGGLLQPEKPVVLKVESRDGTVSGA
Chain of Voltage-gated inwardly rectifying potassium channel KCNH2 (Q12809 whole entry): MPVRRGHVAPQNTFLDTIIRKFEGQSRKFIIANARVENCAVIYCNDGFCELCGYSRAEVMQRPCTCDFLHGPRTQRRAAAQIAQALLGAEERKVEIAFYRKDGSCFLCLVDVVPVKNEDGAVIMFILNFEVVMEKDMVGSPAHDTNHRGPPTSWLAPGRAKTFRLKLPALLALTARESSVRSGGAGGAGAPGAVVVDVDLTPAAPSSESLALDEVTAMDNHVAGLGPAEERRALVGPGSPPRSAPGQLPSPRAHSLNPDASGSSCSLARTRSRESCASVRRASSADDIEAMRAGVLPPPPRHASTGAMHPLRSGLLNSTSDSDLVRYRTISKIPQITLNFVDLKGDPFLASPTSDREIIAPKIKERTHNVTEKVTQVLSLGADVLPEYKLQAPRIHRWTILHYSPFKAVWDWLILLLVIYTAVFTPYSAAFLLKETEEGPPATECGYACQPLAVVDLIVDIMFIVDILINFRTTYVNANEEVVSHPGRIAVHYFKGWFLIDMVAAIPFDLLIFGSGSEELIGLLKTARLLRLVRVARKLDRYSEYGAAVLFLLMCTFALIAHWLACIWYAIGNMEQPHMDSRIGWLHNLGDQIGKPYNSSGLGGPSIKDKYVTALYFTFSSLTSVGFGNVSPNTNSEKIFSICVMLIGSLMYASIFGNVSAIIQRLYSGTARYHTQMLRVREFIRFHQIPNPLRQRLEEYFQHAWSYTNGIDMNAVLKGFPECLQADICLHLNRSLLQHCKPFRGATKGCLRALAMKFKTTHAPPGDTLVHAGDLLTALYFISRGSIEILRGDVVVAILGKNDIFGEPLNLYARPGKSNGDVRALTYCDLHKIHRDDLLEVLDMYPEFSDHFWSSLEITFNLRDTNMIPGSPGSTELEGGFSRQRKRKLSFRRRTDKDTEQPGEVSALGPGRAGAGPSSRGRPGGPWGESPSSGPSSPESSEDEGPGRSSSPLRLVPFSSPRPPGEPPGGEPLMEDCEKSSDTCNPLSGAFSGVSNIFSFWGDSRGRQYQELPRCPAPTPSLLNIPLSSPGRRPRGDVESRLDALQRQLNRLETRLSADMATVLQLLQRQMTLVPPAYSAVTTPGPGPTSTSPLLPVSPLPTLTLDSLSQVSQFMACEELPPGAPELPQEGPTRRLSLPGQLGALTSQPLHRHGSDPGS
Chain of Cytochrome P450 2C9 (P11712 whole entry): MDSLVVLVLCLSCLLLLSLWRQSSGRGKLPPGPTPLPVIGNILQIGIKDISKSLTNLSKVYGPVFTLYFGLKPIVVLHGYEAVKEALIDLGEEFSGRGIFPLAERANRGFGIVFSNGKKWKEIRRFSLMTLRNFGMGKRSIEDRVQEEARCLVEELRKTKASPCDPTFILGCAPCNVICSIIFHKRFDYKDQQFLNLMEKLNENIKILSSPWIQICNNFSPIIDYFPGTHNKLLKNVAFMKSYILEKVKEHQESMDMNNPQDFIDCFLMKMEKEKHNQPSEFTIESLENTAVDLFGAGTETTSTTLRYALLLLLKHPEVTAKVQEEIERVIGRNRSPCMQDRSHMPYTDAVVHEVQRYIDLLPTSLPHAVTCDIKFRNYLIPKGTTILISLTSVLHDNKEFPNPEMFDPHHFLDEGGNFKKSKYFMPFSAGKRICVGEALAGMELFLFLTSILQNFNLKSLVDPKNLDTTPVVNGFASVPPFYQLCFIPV
Chain of Cytochrome P450 2C19 (P33261 whole entry): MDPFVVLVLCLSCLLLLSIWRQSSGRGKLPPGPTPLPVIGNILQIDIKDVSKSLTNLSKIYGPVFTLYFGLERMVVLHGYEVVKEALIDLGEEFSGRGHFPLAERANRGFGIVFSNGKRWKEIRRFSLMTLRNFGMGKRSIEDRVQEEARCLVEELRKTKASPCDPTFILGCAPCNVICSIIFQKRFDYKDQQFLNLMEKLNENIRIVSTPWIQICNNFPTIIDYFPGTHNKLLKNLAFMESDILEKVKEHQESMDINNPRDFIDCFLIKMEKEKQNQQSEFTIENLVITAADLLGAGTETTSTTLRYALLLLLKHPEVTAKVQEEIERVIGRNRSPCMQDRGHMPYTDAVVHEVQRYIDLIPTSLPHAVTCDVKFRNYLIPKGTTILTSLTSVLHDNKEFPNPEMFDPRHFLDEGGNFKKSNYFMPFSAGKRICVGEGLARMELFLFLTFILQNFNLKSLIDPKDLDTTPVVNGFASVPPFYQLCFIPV
Chain of Cytochrome P450 2D6 (P10635 whole entry): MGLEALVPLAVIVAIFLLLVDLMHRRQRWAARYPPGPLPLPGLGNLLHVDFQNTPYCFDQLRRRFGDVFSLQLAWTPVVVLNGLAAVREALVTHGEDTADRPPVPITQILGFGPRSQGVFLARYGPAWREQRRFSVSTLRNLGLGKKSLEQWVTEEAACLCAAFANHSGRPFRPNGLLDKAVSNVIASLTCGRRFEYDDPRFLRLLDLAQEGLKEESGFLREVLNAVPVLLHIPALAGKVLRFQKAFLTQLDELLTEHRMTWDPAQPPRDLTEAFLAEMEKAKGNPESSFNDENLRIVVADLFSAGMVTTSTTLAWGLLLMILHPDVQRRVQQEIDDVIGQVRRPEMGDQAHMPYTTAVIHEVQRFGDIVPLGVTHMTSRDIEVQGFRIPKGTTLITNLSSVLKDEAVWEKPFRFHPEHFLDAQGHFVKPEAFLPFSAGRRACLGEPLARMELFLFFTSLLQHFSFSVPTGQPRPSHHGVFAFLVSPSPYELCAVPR

CCNC(=O)Nc1ccc(-c2nc(N3CCOC[C@@H]3C)c3c(n2)C(C)(C)S(=O)(=O)C3)cc1
inhibition (INH) [1]: Not Active | inhibition (INH) [2]: Not Active | inhibition (INH) [3]: Not Active | inhibition (INH) [4]: Not Active | inhibition (INH) [5]: Not Active | inhibition (INH) [6]: Not Active | Activity [7]: Not Active | TDI [8]: Not Active | pIC50 [9]: 4.32 | Activity [10]: Non-Toxic | Activity [11]: Non-Toxic | Activity [12]: Non-Toxic | logD [13]: 4.31 | solubility kinetic [14]: 150 µM (≈ 68.7 µg/mL) | solubility [15]: 11.1 µg/mL (≈ 24.2 µM) | solubility [16]: 60.1 µg/mL (≈ 131 µM) | Papp A→B [17]: 0.047 ×10⁻⁶ cm/s | Papp B→A [18]: 0.102 ×10⁻⁶ cm/s | CLH [19]: < 0.6 µL/min/g | CLH [20]: < 1.1 µL/min/g | CLH [21]: 1.5 µL/min/g | CLH [22]: < 0.8 µL/min/g
